Measurements from ChEMBL document CHEMBL1129305, “Drug delivery systems. 2. Camptothecin 20-O-poly(ethylene glycol) ester transport forms” (J Med Chem, 1996).

Tests used:
[1] = test system: Mus musculus; test: Percentage of increased life expectancies (ILS) of mice at a dose of 16 mg/kg camptothecin; ILS = (T/C-1) X 100; type: functional
Outline: (§1)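 Mice bearing P388 leukemia dosed ip on days 1–5 to a total of 16 mg/kg camptothecin equivalents, given as aqueous solution or lipid suspension. Groups were 10–20 mice against untreated controls, with survivors counted at 40 days. Read-outs were mean time to death, T/C and ILS = (T/C−1)×100, compared by Student t test assuming equal variances.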

[2] = test system: Mus musculus; test: Ratio between mean time to death of treated versus control (survivors at 40 days) at a dose of 16 mg/kg of camptothecin, mice dosed days 1-5; type: functional; outline: as §1
[3] = test system: Mus musculus; test: Mean time to death at a dose of 16 mg/kg of camptothecin, mice dosed days 1-5; type: ADME, organism-based; set-up: dose 16 mg/kg; details: in vivo; outline: as §1
[4] = Half life in PBS buffer (pH 7.4) at 37 degree C (DMSO employed as cosolvent); type: ADME; details: PBS buffer with DMSO as cosolvent
Outline: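 Hydrolysis run at 37 °C in PBS pH 7.4 with DMSO as cosolvent. Half-life recorded in duplicate, with SD ±10%.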

[5] = Half life in PBS buffer (pH 7.4) at 37 degree C; type: ADME
Outline: (§2)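 Hydrolysis run at 37 °C in PBS, pH 5.6 or pH 7.4 as stated in the line. Half-life is the time for loss of the ester. Runs done in duplicate, with SD ±10%.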

[6] = Half life in PBS buffer (pH 5.6) at 37 degree C; type: ADME; outline: as §2
[7] = Half life in human plasma at 37 degree C; type: ADME, organism-based
Outline: (§3)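 Ester incubated at 37 °C in rat or human plasma. Half-life recorded as disappearance of the transport form, with release of parent drug also followed over time. Runs done in duplicate, with SD ±10%.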

[8] = Half life in rat plasma at 37 degree C; type: ADME, organism-based; outline: as §3

SMILES	ILS at 16 mg/kg [1] [%]	T/C [2]	Mean time to death [3] [days]	half-life [4] [h]	half-life [5] [h]	half-life [6] [h]	half-life [7] [h]	half-life [8] [h]
CC[C@@]1(O)C(=O)OCc2c1cc1n(c2=O)Cc2cc3ccccc3nc2-1 [CAMPTOTHECIN]	193	2.93	38.7	–	–	–	–	–
CC[C@@]1(OC(C)=O)C(=O)OCc2c1cc1n(c2=O)Cc2cc3ccccc3nc2-1	–	–	–	> 72	–	–	–	–
CC[C@@]1(OC(=O)CN)C(=O)OCc2c1cc1n(c2=O)Cc2cc3ccccc3nc2-1.O=C(O)C(F)(F)F	64	1.64	21.7	–	3.5	16	0.25	0.5
